These results are taken from ChEMBL document CHEMBL1155561, “A new 2D-TLC bioautography method for the discovery of novel antifungal agents To control plant pathogens” (2000).

Active and inactive are the calls of the source. The rule behind the calls is not given here.

For this test, the system named is Colletotrichum fragariae. Description: Antifungal activity against Colletotrichum fragariae assessed as zone of inhibition. In kind it is functional. The method in brief: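 Direct 1D-TLC bioautography on glass-backed Si gel plates (activated 1 h at 100 °C). Standards were applied at […] from 5 µM ethanolic solutions (1 × 10-5 µmol/spot) and developed in 1:1 EtOAc/hexanes. Plates were sprayed three times with conidia (ca. 3 × 10^5/mL) in PDB with 0.1% agar and 0.1% Tween-80, then incubated at 24 °C with a 12 h photoperiod. Inhibition zones were measured after 4 days.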
Turning to `CC(C)Oc1cccc(NC(=O)c2ccccc2C(F)(F)F)c1`, the outcome was inactive.

Turning to `O=CNC(N1CCN(C(NC=O)C(Cl)(Cl)Cl)CC1)C(Cl)(Cl)Cl` (stereo not given), the result was inactive.

Regarding `c1ccc2[nH]c(-c3cscn3)nc2c1`, the outcome was inactive.

As for `Nc1c(Cl)cc([N+](=O)[O-])cc1Cl` [ALLISAN], the inhibition zone (IZ) stood at 80 mm2. `CO/C=C(/C(=O)OC)c1ccccc1Oc1cc(Oc2ccccc2C#N)ncn1` [AZOXYSTROBIN]: the inhibition zone (IZ) amounted to 80 mm2. Regarding `COC(=O)Nc1nc2ccccc2[nH]1` [CARBENDAZIM], the inhibition zone (IZ) came out at 24 mm2.

Consider `CC(=O)O.CCCCCCCCCCCCNC(=N)N` [DODINE], for which the inhibition zone (IZ) is 20 mm2. As to `O=[N+]([O-])c1c(Cl)c(Cl)c(Cl)c(Cl)c1Cl` [PENTACHLORONITROBENZENE], the inhibition zone (IZ) came out at 5 mm2.

Take `COC(=O)NC(=S)Nc1ccccc1NC(=S)NC(=O)OC` [THIOPHANATE METHYL]: the inhibition zone (IZ) was 24 mm2. For `C=CC1(C)OC(=O)N(c2cc(Cl)cc(Cl)c2)C1=O` (stereo not given) [VINCLOZOLIN], the inhibition zone (IZ) was determined as 48 mm2.
